Data set [1] deals with MIA PaCa-2. The experiment in a line: Growth inhibition of human MIAPaCa2 cells after 96 hrs by SRB assay. Format: functional, cell-based. The conditions noted are these: MIA PaCa-2, 96 h. The method in brief:
(§1)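 Cell lines kept at 37 °C, 5% CO2 in medium with 10% FBS and 2 mM L-glutamine. Compound dissolved in water, filter-sterilised, 10 mM stock diluted into media. Growth read by 96 h sulforhodamine B assay, absorbance at 540 nm. IC50 taken from mean absorbance per concentration as % of untreated wells, >3 individual determinations with standard deviations.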

The nature of data set [2]: Binding affinity to 5'-FAM/3'-TAMRA labeled KRAS21 promoter G-quadruplex DNA (unknown origin) assessed as change in melting temperature at 1 uM by FRET assay. The method in brief:
(§2)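 FRET melting of FAM/TAMRA dual-labelled promoter G4 oligonucleotides, 400 nM, annealed at 95 °C for 10 min in 60 mM potassium cacodylate (pH 7.4) then cooled to RT. Ligand at 1 μM in solution with 50 mM K+. Fluorescence (ex 450–495, em 515–545 nm) read every 0.5 °C over 30–100 °C with a 30 sec hold per step. ΔTm from curve fitting; triplicate measurements.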

In another data set the test system is A549. The experiment in a line: Growth inhibition of human A549 cells after 96 hrs by SRB assay. The conditions noted are these: A549, 96 h. Format: functional, cell-based. An outline of the steps: as §1
The test system of data set [3] is MIA PaCa-2. Nature of the data set: Antitumor activity against human MIAPaCa2 cells xenografted in CD-1 nude mouse assessed as change in tumor volume at 15 mg/kg, iv administered twice weekly for 4 weeks measured on day 29 relative to control. Format: functional. The method in brief:
(§3)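 Female CD-1 nude mice (2-3 months, 20−25 g) given 5 x 10^6 MIA PaCa-2 cells subcutaneously in right flank with Matrigel; dosing began once tumors were established (approx. 13 days, mean 0.05 cm3). Eight mice/group, IV in saline twice weekly for 28 days (8 doses) against a saline group. Tumors measured by calliper (length × width × height × π/6), with body weight. Student's t test.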

The species named for the next data set is Homo sapiens. Nature of the data set: Binding affinity to 5'-FAM/3'-TAMRA labeled human telomeric F21T G-quadruplex DNA assessed as change in melting temperature at 1 uM by FRET assay. The method in brief:
(§4)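 FRET melting with FAM/TAMRA dual-labelled oligonucleotides at 400 nM, annealed at 95 °C for 10 min in 60 mM potassium cacodylate pH 7.4 and slowly cooled. Ligand final 1 μM; solution contains 50 mM K+. Fluorescence read every 0.5 °C over 30–100 °C with 30 s hold, excitation 450–495 nm and emission 515–545 nm. ΔTm from curve fitting, triplicate measurements.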

Data set [4] in a line: Binding affinity to 5'-FAM/3'-TAMRA labeled BCL2 promoter G-quadruplex DNA (unknown origin) assessed as change in melting temperature at 1 uM by FRET assay. An outline of the steps: as §4
Data set [5] is described as follows: Binding affinity to 5'-FAM/3'-TAMRA labeled T-loop duplex DNA (unknown origin) assessed as change in melting temperature at 1 uM by FRET assay. An outline of the steps: as §4
A short description of data set [6]: Selectivity index, ratio of IC50 for human WI38 cells to IC50 for human MIAPaCa2 cells. Format: functional. An outline of the steps: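 SRB growth-inhibition assay over 96 h with compounds dissolved in water; cells grown in 10 % FBS at 37 °C, 5% CO2. Absorbance at 540 nm as a percentage of untreated wells gives the IC50. Values are averages of >3 determinations, with the ratio taken as WI-38 IC50 over MIA PaCa-2 IC50.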

Data set [7] can be described thus: Binding affinity to 5'-FAM/3'-TAMRA labeled HSP90A promoter G-quadruplex DNA (unknown origin) assessed as change in melting temperature at 1 uM by FRET assay. The method in brief:
as §2

The test system of data set [8] is MIA PaCa-2. The experiment in a line: Antitumor activity against human MIAPaCa2 cells xenografted in CD-1 nude mouse assessed as change in tumor volume at 15 mg/kg, iv administered twice weekly for 4 weeks measured on day 62 relative to control. Format: functional. The method in brief: as §3
Data set [9] is described as follows: Binding affinity to 5'-FAM/3'-TAMRA labeled human telomeric F21T G-quadruplex DNA by fluorescence anisotropy titration method.
Data set [10] is described as follows: Binding affinity to 5'-FAM/3'-TAMRA labeled HSP90B promoter G-quadruplex DNA (unknown origin) assessed as change in melting temperature at 1 uM by FRET assay. The method in brief: as §4
Data set [11] is described as follows: Binding affinity to 5'-FAM/3'-TAMRA labeled KRAS32 promoter G-quadruplex DNA (unknown origin) assessed as change in melting temperature at 1 uM by FRET assay. The method in brief:
as §2

A short description of data set [12]: Toxicity in iv dosed CD-1 nude mouse assessed as death measured up to 72 hrs. The conditions noted are these: in vivo. Format: organism-based. The method in brief: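 CD1 nude mice, two per group, given single IV doses in saline (10, 20, 30, 35, 40, 45, 50 and 60 mg/kg), with repeat dosing weekly. Watched for adverse effects for up to 72 h. Tolerated dose taken as highest cohort in which all mice survived without observed ill-effects.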

A further data set relates to CAPAN-1. Nature of the data set: Growth inhibition of human Capan1 cells after 96 hrs by SRB assay. Format: functional, cell-based. The note with it: CAPAN-1, 96 h. The method in brief: as §1
Another data set deals with BXPC-3. Nature of the data set: Growth inhibition of human BxPC3 cells after 96 hrs by SRB assay. Format: functional, cell-based. The conditions noted are these: BXPC-3, 96 h. The method in brief: as §1

Consider 2 compounds from ChEMBL document CHEMBL4020827, “Targeting Multiple Effector Pathways in Pancreatic Ductal Adenocarcinoma with a G-Quadruplex-Binding Small Molecule” (J Med Chem, 2018).

For the compound `CN1CCN(CCCNc2cc3c4c(c(NCCCN5CCN(C)CC5)cc5c4c2C(=O)N(CCCN2CCOCC2)C5=O)C(=O)N(CCCN2CCOCC2)C3=O)CC1`, the IC50 in the data set on MIA PaCa-2 [1] was 0.011 µM; in the data set with A549 it was 0.019 µM. Besides, the ΔTm in data set [2] worked out at 22.5 °C; in the data set listed under Homo sapiens it was 26.6 °C; in [4], 26.4 °C; in data set [5], 4.9 °C; in [7], 33.1 °C; in data set [10] it was 28.6 °C. The ΔTm in data set [11] worked out at 19.8 °C. Also, the Activity in the data set with MIA PaCa-2 [3] is listed as -66.7%; in the data set with MIA PaCa-2 [8] it was -56.7%. Also, in data set [6], the “Ratio IC50” value was 21. The same compound registered a Kd in data set [9] of 0.02 µM. Also, the MTD at 72 h in [12] turned out to be 25 mg/kg.
For `Nc1ccn([C@@H]2O[C@H](CO)[C@@H](O)C2(F)F)c(=O)n1` [GEMCITABINE], the Activity is listed as -66.7% in the data set with MIA PaCa-2 [3] and -61.7% with MIA PaCa-2 [8]. The IC50 in the data set with CAPAN-1 came to 0.019 µM; with BXPC-3 it was 0.006 µM.
